Source: ChEMBL document CHEMBL4007508, “Discovery and Pre-Clinical Characterization of Third-Generation 4-H Heteroaryldihydropyrimidine (HAP) Analogues as Hepatitis B Virus (HBV) Capsid Inhibitors” (J Med Chem, 2017)
The source made the active and inactive calls. The calls are words filed in the database; no cut-off is given here.

Columns and labels:
[1] = Glutathione reactivity assessed as adduct formation of the compound
[2] = test system: Hepatitis B virus; assay: Antiviral activity against HBV infected in hydrodynamic injection BALB/c mouse model assessed as reduction of viral DNA copy numbers in liver at 3 to 12.5 mg/kg, po bid after 5 days by real-time PCR method; assay type: functional, organism-based
In short: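 Female BALB/c mice hydrodynamically injected via tail vein with replication-competent HBV DNA plasmid. From 20 h post-injection, dosed orally for 5 days: 3 or 12.5 mg/kg twice daily, with vehicle and entecavir 0.1 mg/kg once daily as controls. Liver HBV DNA copies measured by real-time qPCR; six mice per group, SEM.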

[3] = test system: Hepatitis B virus; assay: Antiviral activity against HBV infected in human HepG2(2.2.15) cells assessed as decrease in HBV genome replication after 5 days by qPCR method; assay type: functional, cell-based; conditions: HepG2 2.2.15, 120 h
In short: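 HepG2.2.15 cells (stable HBV genome, Hep G2-derived; DMEM-F12, 10% FBS, penicillin/streptomycin, 0.5 mg/mL G418) seeded 3 × 10^4/well, incubated overnight at 37 °C. Compounds serially half-log diluted in DMSO, then in medium; final DMSO 0.5%. HBV DNA extracted and quantified by qPCR.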

[4] = Cytotoxicity against HBV infected human HepDE19 cells assessed as decrease in cell viability after 5 days by CCK8 assay; assay type: cell-based
In short: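 Tetracycline-inducible HBV HepDE19 cells seeded 5 × 10^3/well and treated with compounds. After 5 days, viability read by CCK-8 (2 h, 37 °C; absorbance 450 and 630 nm).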

[5] = Solubility of compound in phosphate buffer at pH 6.5 after one night incubation by HPLC-UV method; assay type: physicochemical
[6] = test system: Hepatocyte; assay: Induction of CYP3A4 mRNA expression in human primary hepatocyte after 24 hrs by real-time PCR relative to rifampicin; assay type: ADME, cell-based; parameters: concentration or dose not given beside the values; conditions: hepatocytes
In short: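 CYP3A4 mRNA levels measured in primary human hepatocytes and expressed relative to the positive control rifampicin at 10 μM.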

[7] = Cmax in mouse at 3 mg/kg, po by LC-MS/MS analysis; assay type: ADME, organism-based; parameters: dose 3 mg/kg, route oral; conditions: in vivo
In short: (§1)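 Single-dose mouse PK following standard procedures: IV 1 mg/kg and PO 3 mg/kg. Plasma CL, Vss, IV t1/2, PO Cmax, AUC(0−∞) in plasma (IV and PO) and liver (PO), and oral bioavailability F derived. Liver/plasma ratio uses the PO AUC(0−∞) values.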

[8] = Fraction unbound in mouse plasma at 1000 nM after 5 hrs by LC-MS/MS analysis; assay type: ADME, cell-free
[9] = Half life in mouse at 1 mg/kg, iv by LC-MS/MS analysis; assay type: ADME, organism-based; conditions: in vivo; in short: as §1
[10] = target: T1, Cytochrome P450 1A2 (Homo sapiens, UniProt P05177); assay: Inhibition of CYP1A2 (unknown origin); assay type: ADME
T1 sequence (P05177 whole entry): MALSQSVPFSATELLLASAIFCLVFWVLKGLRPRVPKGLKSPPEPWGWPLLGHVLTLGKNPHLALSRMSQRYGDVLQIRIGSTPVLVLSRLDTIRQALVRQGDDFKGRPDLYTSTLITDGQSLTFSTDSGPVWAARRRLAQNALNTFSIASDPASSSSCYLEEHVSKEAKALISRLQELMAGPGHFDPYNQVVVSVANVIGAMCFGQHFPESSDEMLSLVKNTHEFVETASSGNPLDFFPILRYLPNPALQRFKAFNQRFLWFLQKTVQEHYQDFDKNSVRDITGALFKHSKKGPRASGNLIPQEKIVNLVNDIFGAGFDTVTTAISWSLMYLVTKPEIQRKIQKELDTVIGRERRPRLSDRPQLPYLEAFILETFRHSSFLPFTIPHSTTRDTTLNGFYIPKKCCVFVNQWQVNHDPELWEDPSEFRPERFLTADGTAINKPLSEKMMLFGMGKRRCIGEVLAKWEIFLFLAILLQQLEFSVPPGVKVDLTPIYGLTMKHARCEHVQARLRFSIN
In short: (§2)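 CYP inhibition IC50 measured in a panel of five enzymes: CYP3A4, 2D6, 2C9, 2C19 and 1A2.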

[11] = AUC (0 to infinity) in mouse plasma at 3 mg/kg, po by LC-MS/MS analysis; assay type: ADME, organism-based; parameters: dose 3 mg/kg, route oral, time infinity; in short: as §1
[12] = AUC (0 to infinity) in mouse liver at 3 mg/kg, po by LC-MS/MS analysis; assay type: ADME, organism-based; parameters: dose 3 mg/kg, time infinity, route oral; in short: as §1
[13] = target: Cytochrome P450 2C9 (Homo sapiens, UniProt P11712); assay: Inhibition of CYP2C9 (unknown origin); assay type: ADME; in short: as §2
[14] = Apparent partition coefficient, log D of the compound at pH 7.4; assay type: physicochemical; conditions: octanol/water
[15] = target: T2, Cytochrome P450 3A4 (Homo sapiens, UniProt P08684); assay: Inhibition of CYP3A4 (unknown origin); assay type: ADME; in short: as §2
[16] = test system: Salmonella typhimurium; assay: Mutagenicity in Salmonella typhimurium by Ames test; assay type: toxicity; conditions: salmonella enterica subsp. enterica serovar typhimurium
[17] = target: Cytochrome P450 2D6 (Homo sapiens, UniProt P10635); assay: Inhibition of CYP2D6 (unknown origin); assay type: ADME; in short: as §2
[18] = target: T2, Cytochrome P450 3A4; assay: Time dependent inhibition of CYP3A4 (unknown origin); assay type: ADME
[19] = target: Cytochrome P450 2C19 (Homo sapiens, UniProt P33261); assay: Inhibition of CYP2C19 (unknown origin); assay type: ADME; in short: as §2
[20] = Volume of distribution at steady state in mouse at 1 mg/kg, iv by LC-MS/MS analysis; assay type: ADME, organism-based; conditions: in vivo, read-out: Vdss; in short: as §1
[21] = Ratio of AUC (0 to infinity) in mouse liver at 3 mg/kg, po to AUC (0 to infinity) in mouse plasma at 3 mg/kg, po by LC-MS/MS analysis; assay type: ADME, organism-based; conditions: liver and plasma, read-out: Ratio AUC; in short: as §1
[22] = target: hERG (KCNH2) (Homo sapiens, UniProt Q12809); assay: (§3) Inhibition of human ERG
[23] = target: Voltage-gated inwardly rectifying potassium channel KCNH2 (Homo sapiens, UniProt Q12809); assay: as §3
[24] = Fraction unbound in human plasma at 1000 nM after 5 hrs by LC-MS/MS analysis; assay type: ADME, cell-free
[25] = Acid ionization constant, pKa of the compound; assay type: physicochemical
[26] = Base ionization constant, pKa of the compound; assay type: physicochemical
[27] = Permeability of the compound at 150 uM after 18 hrs by PAMPA; assay type: physicochemical; conditions: read-out: permeability
[28] = Plasma clearance in mouse at 1 mg/kg, iv by LC-MS/MS analysis; assay type: ADME, organism-based; in short: as §1
[29] = Oral bioavailability in mouse at 3 mg/kg, by LC-MS/MS analysis; assay type: ADME, organism-based; conditions: in vivo; in short: as §1
[30] = Selectivity index, ratio of CC50 for HBV infected human HepDE19 cells to EC50 for HBV infected in human HepG2(2.2.15) cells
In short: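 Selectivity index calculated as CC50 (HepDE19, CCK-8 viability after 5 days) divided by EC50 (HBV DNA reduction in HepG2.2.15 cells, qPCR).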

[31] = AUC (0 to infinity) in mouse at 1 mg/kg, iv by LC-MS/MS analysis; assay type: ADME, organism-based; parameters: dose 1 mg/kg, time infinity, route intravenous; conditions: in vivo; in short: as §1

T2 sequence (P08684 whole entry): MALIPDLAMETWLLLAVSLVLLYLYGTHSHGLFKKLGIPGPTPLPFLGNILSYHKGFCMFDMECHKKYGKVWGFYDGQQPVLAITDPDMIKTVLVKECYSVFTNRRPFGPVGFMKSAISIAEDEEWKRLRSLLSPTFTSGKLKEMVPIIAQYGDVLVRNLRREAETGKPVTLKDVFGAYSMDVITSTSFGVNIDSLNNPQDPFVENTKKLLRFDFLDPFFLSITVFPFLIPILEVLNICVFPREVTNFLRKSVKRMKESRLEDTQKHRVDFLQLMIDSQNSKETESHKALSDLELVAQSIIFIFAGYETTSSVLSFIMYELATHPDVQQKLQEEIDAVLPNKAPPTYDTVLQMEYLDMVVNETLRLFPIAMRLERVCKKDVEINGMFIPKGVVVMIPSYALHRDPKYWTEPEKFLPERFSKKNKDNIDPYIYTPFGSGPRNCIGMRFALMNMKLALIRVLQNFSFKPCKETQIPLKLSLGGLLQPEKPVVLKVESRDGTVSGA
Cytochrome P450 2C19, sequence (P33261 whole entry): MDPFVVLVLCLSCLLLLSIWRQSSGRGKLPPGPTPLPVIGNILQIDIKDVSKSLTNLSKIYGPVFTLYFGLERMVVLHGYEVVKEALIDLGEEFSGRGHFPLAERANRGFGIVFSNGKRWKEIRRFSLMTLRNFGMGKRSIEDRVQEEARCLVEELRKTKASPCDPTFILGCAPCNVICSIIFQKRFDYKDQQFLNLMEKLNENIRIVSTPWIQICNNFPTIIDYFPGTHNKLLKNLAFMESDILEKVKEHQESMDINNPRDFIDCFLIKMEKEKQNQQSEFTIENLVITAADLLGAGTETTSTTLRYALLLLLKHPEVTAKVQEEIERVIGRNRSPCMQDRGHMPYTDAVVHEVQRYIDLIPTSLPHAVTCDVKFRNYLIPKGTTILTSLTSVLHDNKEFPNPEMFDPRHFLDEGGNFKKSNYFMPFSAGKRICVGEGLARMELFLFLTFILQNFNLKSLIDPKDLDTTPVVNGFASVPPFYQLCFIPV
Cytochrome P450 2D6, sequence (P10635 whole entry): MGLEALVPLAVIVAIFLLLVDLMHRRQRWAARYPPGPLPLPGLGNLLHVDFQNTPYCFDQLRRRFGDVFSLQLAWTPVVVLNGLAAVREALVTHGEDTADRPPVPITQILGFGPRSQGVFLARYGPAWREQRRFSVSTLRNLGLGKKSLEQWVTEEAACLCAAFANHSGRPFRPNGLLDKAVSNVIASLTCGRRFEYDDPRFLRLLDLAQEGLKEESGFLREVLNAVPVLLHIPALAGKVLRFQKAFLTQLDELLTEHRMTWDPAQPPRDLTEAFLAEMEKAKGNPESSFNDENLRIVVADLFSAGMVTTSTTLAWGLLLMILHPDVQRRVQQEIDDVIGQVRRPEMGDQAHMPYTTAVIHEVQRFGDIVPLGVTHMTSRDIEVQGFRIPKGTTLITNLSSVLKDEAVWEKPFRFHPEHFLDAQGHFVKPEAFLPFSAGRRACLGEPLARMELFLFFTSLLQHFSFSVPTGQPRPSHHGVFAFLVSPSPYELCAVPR
Voltage-gated inwardly rectifying potassium channel KCNH2, sequence (Q12809 whole entry): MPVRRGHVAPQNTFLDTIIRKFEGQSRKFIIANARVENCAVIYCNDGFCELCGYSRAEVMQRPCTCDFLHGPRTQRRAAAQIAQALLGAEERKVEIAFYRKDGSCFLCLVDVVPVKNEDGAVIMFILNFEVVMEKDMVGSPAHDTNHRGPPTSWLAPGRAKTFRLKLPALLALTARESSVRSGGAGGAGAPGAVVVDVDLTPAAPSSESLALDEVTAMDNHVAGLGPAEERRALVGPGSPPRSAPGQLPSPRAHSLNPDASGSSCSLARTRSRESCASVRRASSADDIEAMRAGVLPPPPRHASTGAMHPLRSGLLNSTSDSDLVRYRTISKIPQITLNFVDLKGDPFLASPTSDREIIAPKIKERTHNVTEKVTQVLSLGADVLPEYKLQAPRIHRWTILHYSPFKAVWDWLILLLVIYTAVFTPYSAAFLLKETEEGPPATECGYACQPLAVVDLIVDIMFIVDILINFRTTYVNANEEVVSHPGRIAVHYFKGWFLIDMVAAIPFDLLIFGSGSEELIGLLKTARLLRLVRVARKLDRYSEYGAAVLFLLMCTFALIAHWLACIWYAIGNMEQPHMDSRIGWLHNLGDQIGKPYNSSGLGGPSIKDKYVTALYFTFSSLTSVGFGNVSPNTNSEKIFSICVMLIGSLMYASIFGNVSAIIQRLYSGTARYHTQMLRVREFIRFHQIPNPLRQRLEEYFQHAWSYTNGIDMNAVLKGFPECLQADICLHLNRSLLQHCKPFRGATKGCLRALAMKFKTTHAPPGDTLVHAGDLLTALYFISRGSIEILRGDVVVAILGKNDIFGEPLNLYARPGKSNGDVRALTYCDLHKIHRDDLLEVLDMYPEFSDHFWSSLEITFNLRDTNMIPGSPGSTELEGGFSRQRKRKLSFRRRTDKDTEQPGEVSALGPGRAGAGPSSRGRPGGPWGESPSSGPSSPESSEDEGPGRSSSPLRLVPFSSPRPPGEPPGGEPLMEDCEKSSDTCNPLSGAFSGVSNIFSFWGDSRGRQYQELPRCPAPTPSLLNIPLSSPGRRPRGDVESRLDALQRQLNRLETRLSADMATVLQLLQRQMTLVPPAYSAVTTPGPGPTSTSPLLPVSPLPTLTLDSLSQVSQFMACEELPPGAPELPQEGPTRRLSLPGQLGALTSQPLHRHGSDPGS
hERG (KCNH2), sequence (Q12809 whole entry): as above
Cytochrome P450 2C9, sequence (P11712 whole entry): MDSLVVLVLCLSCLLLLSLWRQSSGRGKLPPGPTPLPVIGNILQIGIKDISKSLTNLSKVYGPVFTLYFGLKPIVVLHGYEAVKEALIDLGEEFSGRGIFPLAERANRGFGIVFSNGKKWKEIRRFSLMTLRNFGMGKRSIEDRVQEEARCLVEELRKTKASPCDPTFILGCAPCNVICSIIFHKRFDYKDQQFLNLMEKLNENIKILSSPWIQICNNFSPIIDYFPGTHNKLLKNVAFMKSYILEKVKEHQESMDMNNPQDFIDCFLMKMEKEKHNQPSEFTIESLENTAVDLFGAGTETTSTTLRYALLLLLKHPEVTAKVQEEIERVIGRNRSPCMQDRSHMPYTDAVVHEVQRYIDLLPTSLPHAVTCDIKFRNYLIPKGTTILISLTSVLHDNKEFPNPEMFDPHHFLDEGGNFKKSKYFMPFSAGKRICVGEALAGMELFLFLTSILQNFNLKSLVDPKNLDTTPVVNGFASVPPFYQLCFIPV

Row | SMILES | EC50 [3] | CC50 at 120 h [4] | solubility [5] | Activity [6] | Cmax [7] | fraction unbound at 5 h, 1 µM [8] | half-life [9] | AUC(0-inf) [11] | AUC(0-inf) [12] | logD [14] | Vd [20] | Kp [21] | fraction unbound at 5 h, 1 µM [24] | pKa [25] | pKa [26] | Papp at 18 h, 150 µM [27] | Ratio CC50/EC50 [30] | further results
1 | COC(=O)C1=C(CN2CCOC[C@H]2C(=O)O)NC(c2nccs2)=N[C@H]1c1ccc(F)cc1Cl | – | – | – | – | – | – | – | – | – | – | – | – | – | – | – | – | – | Stability [1]: Stable; Activity [2]: Active
2 | COC(=O)C1=C(CN2CCO[C@H](C)[C@H]2C(=O)O)NC(c2nccs2)=N[C@H]1c1ccc(F)cc1Cl | 0.007 µM | > 100 µM | > 667 µg/mL | 81% | – | – | – | – | – | – | – | – | – | – | – | – | – | –
3 | COC(=O)C1=C(CN2CCOC[C@H]2C(=O)O)N=C(c2nccs2)N[C@H]1c1ccc(F)cc1Cl | – | > 100 µM | > 666 µg/mL | 111% | 413 ng/mL | 0.074 | 1.5 h | 962 ng·h/mL | 11800 ng·h/mL | 0.06 | 2.5 L/kg | 12.3 | 0.057 | 1.8 | 5.8 | 1.4 ×10⁻⁶ cm/s | – | IC50 [10]: > 50 µM; IC50 [13]: > 50 µM; IC50 [15]: > 50 µM; Activity [16]: Non-Toxic; IC50 [17]: > 50 µM; TDI [18]: Not Active; IC50 [19]: > 50 µM; IC20 [22]: > 10 µM; inhibition (INH) [23]: Not Active
4 | COC(=O)C1=C(CN2CCOC[C@H]2C(=O)O)NC(c2nccs2)=N[C@H]1c1ccc(F)c(F)c1C | 0.002 µM | > 100 µM | > 604 µg/mL | 56% | 283 ng/mL | 0.062 | 1.4 h | 344 ng·h/mL | 9210 ng·h/mL | 0.44 | 1.9 L/kg | 27 | 0.054 | < 2.5 | 5.7 | 2.7 ×10⁻⁶ cm/s | >50000 | clearance [28]: 44 mL/min/kg; bioavailability [29]: 30%; AUC(0-inf) [31]: 379 ng·h/mL
5 | COC(=O)C1=C(CN2CCOC[C@H]2C(=O)O)NC(c2nc(C(F)(F)F)cs2)=N[C@H]1c1ccc(F)cc1Cl | 0.003 µM | > 100 µM | – | 72% | – | – | – | – | – | – | – | – | – | – | – | – | >33333 | –
6 | CCOC(=O)C1=C(CN2CCOC[C@H]2C(=O)O)NC(c2nccs2)=N[C@H]1c1cccc(F)c1Cl | 0.0008 µM | > 100 µM | > 679 µg/mL | 144% | 783 ng/mL | 0.022 | 3 h | 624 ng·h/mL | 2000 ng·h/mL | 0.42 | 4.1 L/kg | 3.2 | 0.02 | 1.8 | 5.7 | 3.3 ×10⁻⁶ cm/s | 125000 | clearance [28]: 66 mL/min/kg; bioavailability [29]: 82%; AUC(0-inf) [31]: 253 ng·h/mL
7 | CCOC(=O)C1=C(CN2CCOC[C@H]2C(=O)O)NC(c2nccs2)=N[C@H]1c1ccc(F)cc1Cl | 0.002 µM | > 100 µM | – | 183% | – | – | – | – | – | – | – | – | – | – | – | – | – | –
